Measured values reported in ChEMBL document CHEMBL3992541, “Combined treatment with zingerone and its novel derivative synergistically inhibits TGF-β1 induced epithelial-mesenchymal transition, migration and invasion of human hepatocellular carcinoma cells” (2017).
The source made the active and inactive calls. No cut-off for these calls is given here.

How the values were obtained:
[1] = target: Transcription factor Jun (Homo sapiens) (UniProt P05412); experiment: Inhibition of TGFbeta1-induced AP-1 binding activity in human SNU182 cells at 20 to 40 uM measured after 48 hrs in presence of (E)-1-(9-Ethyl-9H-carbazol-3-yl)-5-(4-hydroxy-3-methoxyphenyl)pent-1-en-3-one by luciferase reporter gene assay; assay type: cell-based
Sequence of Transcription factor Jun (Homo sapiens) (P05412 whole entry): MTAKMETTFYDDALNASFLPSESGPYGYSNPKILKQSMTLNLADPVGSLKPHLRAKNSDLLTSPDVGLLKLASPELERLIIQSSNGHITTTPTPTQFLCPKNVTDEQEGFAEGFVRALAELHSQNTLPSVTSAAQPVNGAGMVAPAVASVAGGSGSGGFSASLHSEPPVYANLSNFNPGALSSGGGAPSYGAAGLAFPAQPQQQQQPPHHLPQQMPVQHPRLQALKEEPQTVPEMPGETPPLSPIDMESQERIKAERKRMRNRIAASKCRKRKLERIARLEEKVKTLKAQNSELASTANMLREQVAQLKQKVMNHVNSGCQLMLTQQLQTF
Summary of the method: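 SNU182 transfected with pGL4.44-AP-1-RE-Luc or empty pGL4.44, pretreated with the mixture (20 and 40 µM), then stimulated with TGF-β1 or DMSO. Luciferase reporter activity read. Mean±SD of triplicates.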

SNU-182 [2] = experiment: (§1) Inhibition of TGFbeta1-induced epithelial-mesenchymal transition in human SNU182 cells assessed as reduction in MMP2 mRNA expression preincubated for 2 hrs followed by TGFbeta1 addition measured after 48 hrs in presence of (E)-1-(9-Ethyl-9H-carbazol-3-yl)-5-(4-hydroxy-3-methoxyphenyl)pent-1-en-3-one by qRT-PCR method; assay type: functional, cell-based
Summary of the method: (§2)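 SNU182 cells pretreated 2 h with single agents (12.5 or 40 µM) or the mixture (20 or 40 µM), then TGF-β 5 ng/ml for 48 h. MMP-2 and MMP-9 mRNA measured by RT-PCR with densitometry and by qRT-PCR, fold change by the 2^-ΔΔCt method. Mean±SD of triplicates.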

SNU-182 [3] = experiment: as §1, with “upregulation of Snail” for “MMP2 mRNA”, “Western blot” for “qRT-PCR”; assay type: functional, cell-based
Summary of the method: (§3)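 SNU182 cells pretreated 2 h with single agents (12.5 or 40 µM) or the mixture (20 and 40 µM), then stimulated with TGF-β1 5 ng/ml for 48 h. E-cadherin and Snail protein detected by Western blot, with GAPDH as loading control.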

SNU-182 [4] = experiment: Inhibition of TGFbeta1-induced invasion in human SNU182 cells at 40 uM measured after 48 hrs in presence of (E)-1-(9-Ethyl-9H-carbazol-3-yl)-5-(4-hydroxy-3-methoxyphenyl)pent-1-en-3-one by microscopic method; assay type: functional, cell-based
Summary of the method: (§4)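 Matrigel invasion chamber: SNU182 cells in the inner chamber received TGF-β1 with or without the mixture for 48 h. Cells on the lower surface stained, imaged at 200×, and counted. Mean±SD of triplicates.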

SNU-182 [5] = experiment: Inhibition of TGFbeta1-induced epithelial-mesenchymal transition in human SNU182 cells assessed as reduction in MMP2 activity measured after 48 hrs in presence of (E)-1-(9-Ethyl-9H-carbazol-3-yl)-5-(4-hydroxy-3-methoxyphenyl)pent-1-en-3-one by gelatin zymography assay; assay type: functional, cell-based
Summary of the method: (§5)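 Cells serum-starved overnight in 0.2% FBS medium, then left untreated or given TGF-β 5 ng/ml and/or the mixture for 48 h. MMP-2 and MMP-9 activity in conditioned medium determined by gelatin zymography.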

SNU-182 [6] = experiment: Inhibition of TGFbeta1-induced epithelial-mesenchymal transition in human SNU182 cells assessed as reduction in upregulation of Snail expression at 40 uM preincubated for 2 hrs followed by TGFbeta1 addition measured after 48 hrs by Western blot method; assay type: functional, cell-based; summary of the method: as §3
Homo sapiens [7] = organism: Homo sapiens; experiment: Inhibition of TGFbeta1-induced NF-kB binding activity in human SNU182 cells at 20 to 40 uM measured after 48 hrs in presence of (E)-1-(9-Ethyl-9H-carbazol-3-yl)-5-(4-hydroxy-3-methoxyphenyl)pent-1-en-3-one by luciferase reporter gene assay; assay type: cell-based
Summary of the method: (§6)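 Cells transfected with pGL4.32-NF-κB-RE-Luc or empty pGL4.32, then treated with the mixture and/or TGF-β1. Luciferase reporter activity read. Mean±SD of triplicates.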

Homo sapiens [8] = organism: Homo sapiens; experiment: Inhibition of TGFbeta1-induced NF-kB nuclear translocation in human SNU182 cells preincubated for 2 hrs followed by TGFbeta1 addition measured after 12 hrs in presence of (E)-1-(9-Ethyl-9H-carbazol-3-yl)-5-(4-hydroxy-3-methoxyphenyl)pent-1-en-3-one by Western blot method; assay type: cell-based
Summary of the method: (§7)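 Mixture added to SNU182 cells for 2 h before TGF-β1 for 12 h. Cytosolic and nuclear fractions analysed by Western blot for NF-κB, with COX4 as cytosolic and Lamin B1 as nuclear marker.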

SNU-182 [9] = experiment: Inhibition of TGFbeta1-induced epithelial-mesenchymal transition in human SNU182 cells assessed as reduction in upregulation of N-cadherin expression preincubated for 2 hrs followed by TGFbeta1 addition measured after 48 hrs in presence of (E)-1-(9-Ethyl-9H-carbazol-3-yl)-5-(4-hydroxy-3-methoxyphenyl)pent-1-en-3-one by Western blot method; assay type: functional, cell-based
Summary of the method: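 Pretreatment of SNU182 cells with the mixture at 20 and 40 µM for 2 h in serum-free medium, followed by TGF-β1 5 ng/ml for 48 h. N-cadherin and Snail detected by Western blot against GAPDH.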

SNU-182 [10] = experiment: as §1, with “MMP9” for “MMP2”; assay type: functional, cell-based; summary of the method: as §2
Homo sapiens [11] = organism: Homo sapiens; experiment: Inhibition of TGFbeta1-induced NF-kB binding activity in human SNU182 cells at 20 to 40 uM measured after 48 hrs in presence of zingerone by luciferase reporter gene assay; assay type: cell-based; summary of the method: as §6
SNU-182 [12] = experiment: Inhibition of TGFbeta1-induced epithelial-mesenchymal transition in human SNU182 cells assessed as reduction in MMP2 activity measured after 48 hrs in presence of zingerone by gelatin zymography assay; assay type: functional, cell-based; summary of the method: as §5
SNU-182 [13] = experiment: Inhibition of TGFbeta1-induced epithelial-mesenchymal transition in human SNU182 cells assessed as reduction in downregulation of E-cadherin expression preincubated for 2 hrs followed by TGFbeta1 addition measured after 48 hrs in presence of zingerone by Western blot method; assay type: functional, cell-based; summary of the method: as §3
SNU-182 [14] = experiment: Inhibition of TGFbeta1-induced invasion in human SNU182 cells at 40 uM measured after 48 hrs in presence of zingerone by microscopic method; assay type: functional, cell-based; summary of the method: as §4
SNU-182 [15] = experiment: Growth inhibition of human SNU182 cells at <12.5 uM after 48 hrs by CCK8 assay; assay type: functional, cell-based
SNU-182 [16] = experiment: Growth inhibition of human SNU182 cells after 48 hrs by CCK8 assay; assay type: functional, cell-based
Homo sapiens [17] = organism: Homo sapiens; experiment: Inhibition of TGFbeta1-induced NF-kB nuclear translocation in human SNU182 cells preincubated for 2 hrs followed by TGFbeta1 addition measured after 12 hrs in presence of zingerone by Western blot method; assay type: cell-based; summary of the method: as §7
SNU-182 [18] = experiment: Inhibition of TGFbeta1-induced epithelial-mesenchymal transition in human SNU182 cells assessed as reduction in MMP9 activity measured after 48 hrs in presence of zingerone by gelatin zymography assay; assay type: functional, cell-based; summary of the method: as §5
SNU-182 [19] = experiment: Inhibition of TGFbeta1-induced epithelial-mesenchymal transition in human SNU182 cells assessed as reduction in upregulation of Snail expression preincubated for 2 hrs followed by TGFbeta1 addition measured after 48 hrs in presence of zingerone by Western blot method; assay type: functional, cell-based; summary of the method: as §3

| inhibition [1] | Compound | inhibition (SNU-182 [2]) | inhibition (SNU-182 [3]) | inhibition (SNU-182 [4]) | inhibition (SNU-182 [5]) | inhibition (SNU-182 [6]) | inhibition (Homo sapiens [7]) | inhibition (Homo sapiens [8]) | inhibition (SNU-182 [9]) | inhibition (SNU-182 [10]) | inhibition (Homo sapiens [11]) | inhibition (SNU-182 [12]) | inhibition (SNU-182 [13]) | inhibition (SNU-182 [14]) | growth inhibition (GI) (SNU-182 [15]) | growth inhibition (GI) (SNU-182 [16]) | inhibition (Homo sapiens [17]) | inhibition (SNU-182 [18]) | inhibition (SNU-182 [19]) |
| --- | --- | --- | --- | --- | --- | --- | --- | --- | --- | --- | --- | --- | --- | --- | --- | --- | --- | --- | --- |
| Active | COc1cc(CCC(C)=O)ccc1O | Dose-dependent effect | Dose-dependent effect | Active | Active | inactive | Active | Dose-dependent effect | Dose-dependent effect | Dose-dependent effect | – | – | – | – | – | – | – | – | – |
| – | CCn1c2ccccc2c2cc(/C=C/C(=O)CCc3ccc(O)c(OC)c3)ccc21 | – | – | – | – | – | – | – | – | – | Active | Active | Dose-dependent effect | Active | inactive | Dose-dependent effect | Dose-dependent effect | Active | Dose-dependent effect |
